Activity calls are given as the source filed them. The rule behind the calls is not given here.
What was measured:
[1] = test system: Rattus norvegicus; assay: Antiovulatory activity in Sprague-Dawley rat assessed as blockage of luteinizing hormone surge by measuring reduction in ovulation at 8 mg/kg, iv by microscopic analysis; type: functional, organism-based; parameters: dose 8 mg/kg
Outline: (§1)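 Female rats (270-300 g) with at least two consecutive 4-day estrus cycles, tracked by daily vaginal smears, were used on the day of proestrus. A single dose was given at 1200 h, either iv in 50% Me2SO or orally in PEG 400. Controls received vehicle only. Rats were killed on the day of estrus, and oviducts were examined microscopically for ova. Absence of ova was scored as ovulation blocked.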

[2] = test system: Rattus norvegicus; assay: Antiovulatory activity in Sprague-Dawley rat assessed as blockage of luteinizing hormone surge by measuring reduction in ovulation at 8 mg/kg, po by microscopic analysis; type: functional, organism-based; parameters: dose 8 mg/kg; outline: as §1
[3] = Half life in rat plasma after 2 hrs; type: ADME, cell-free
[4] = Half life in rat plasma after 30 mins; type: ADME, cell-free
[5] = Half life in serum (unknown origin) after first 2 hrs post iv dose; type: ADME, organism-based
[6] = test system: Rattus norvegicus; assay: Antiovulatory activity in Sprague-Dawley rat assessed as blockage of luteinizing hormone surge by measuring reduction in ovulation at 4 mg/kg, iv by microscopic analysis; type: functional, organism-based; parameters: dose 4 mg/kg; outline: as §1
[7] = species on record: Xenopus laevis; assay: Melatonin-like activity in tadpole by blanching test; type: functional, organism-based
[8] = test system: Rattus norvegicus; assay: Antiovulatory activity in Sprague-Dawley rat assessed as blockage of luteinizing hormone surge by measuring reduction in ovulation at 5 mg/kg, po by microscopic analysis; type: functional, organism-based; parameters: dose 5 mg/kg; outline: as §1
[9] = test system: Rattus norvegicus; assay: Antiovulatory activity in Sprague-Dawley rat assessed as blockage of luteinizing hormone surge by measuring reduction in ovulation at 4 mg/kg, po by microscopic analysis; type: functional, organism-based; parameters: dose 4 mg/kg; outline: as §1

## CC(=O)NCCc1c[nH]c2ccc(O)cc12
[1]
  Activity: Active
[2]
  Activity: Active

## COc1ccc2[nH]cc(CCNC(C)=O)c2c1Cl
[2]
  Activity: Active

## COc1cc2c(CCNC(C)=O)c[nH]c2cc1C
[2]
  Activity: Active

## COc1ccc2[nH]cc(CCNC(C)=O)c2c1 [MELATONIN]
[3]
  half-life: 12 min
[4]
  half-life: 15 min
[5]
  half-life: > 12 min

## CC(=O)NCCc1c[nH]c2ccc(OC3CCCC3)cc12
[2]
  Activity: Active

## CCOc1ccc2[nH]cc(CCNC(C)=O)c2c1
[2]
  Activity: Active

## COc1ccc2c(c1)c(CCNC(C)=O)cn2C
[2]
  Activity: Active

## COc1cc2c(CCNC(C)=O)c[nH]c2cc1Cl
[6]
  Activity: inactive
[7]
  Activity: Active
[8]
  Activity: inactive
[5]
  half-life: 27 min

## COc1cc2c(CCNC(=O)C34CC5CC(CC(C5)C3)C4)c[nH]c2cc1Cl
[2]
  Activity: Active

## CC(=O)NCCc1c[nH]c2ccc(OC(C)=O)cc12
[1]
  Activity: Active
[2]
  Activity: Active

## CCC(=O)NCCc1c[nH]c2cc(Cl)c(OC)cc12
[9]
  Activity: inactive
